# Measurements as given in ChEMBL document CHEMBL1142380, “Synthesis, in vitro characterization, and radiolabeling of reboxetine analogs as potential PET radioligands for imaging the norepinephrine transporter” (Bioorg Med Chem, 2008).
# Legend:
# [1] = species: Homo sapiens; experiment: Selectivity ratio of Ki for human DAT to Ki for human NET
# [2] = target: Sodium-dependent serotonin transporter (Homo sapiens, UniProt P31645); experiment: Displacement of [3H]citalopram from human SERT expressed in HEK293 cells; type: cell-based
# Sequence of Sodium-dependent serotonin transporter (P31645 whole entry): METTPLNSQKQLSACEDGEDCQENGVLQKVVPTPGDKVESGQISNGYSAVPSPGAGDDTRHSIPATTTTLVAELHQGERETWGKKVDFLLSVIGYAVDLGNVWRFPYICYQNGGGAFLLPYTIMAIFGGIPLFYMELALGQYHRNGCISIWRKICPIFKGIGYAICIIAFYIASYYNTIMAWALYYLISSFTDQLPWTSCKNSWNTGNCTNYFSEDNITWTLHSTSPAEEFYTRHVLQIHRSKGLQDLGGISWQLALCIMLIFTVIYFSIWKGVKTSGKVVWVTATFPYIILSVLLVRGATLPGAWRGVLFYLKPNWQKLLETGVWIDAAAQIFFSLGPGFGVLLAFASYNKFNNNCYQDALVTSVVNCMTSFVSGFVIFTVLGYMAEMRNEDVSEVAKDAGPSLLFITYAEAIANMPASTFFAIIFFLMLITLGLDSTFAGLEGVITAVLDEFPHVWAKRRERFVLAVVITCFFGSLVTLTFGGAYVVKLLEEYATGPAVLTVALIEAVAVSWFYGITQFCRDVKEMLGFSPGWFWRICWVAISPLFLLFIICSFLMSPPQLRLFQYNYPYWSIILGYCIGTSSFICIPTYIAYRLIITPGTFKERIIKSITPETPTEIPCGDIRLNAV
# In short: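 Membranes from HEK-293 cells stably expressing hSERT, 30–70 µg protein, with [3H]citalopram. Buffer: 53 mM Tris, 126 mM NaCl, 5.3 mM KCl, pH 7.9. Incubated 2 h at room temperature. Competitor tested at 12 concentrations, 10^-13 to 10^-5 M, in triplicate. Ended by cold-buffer vacuum filtration on 0.3% PEI-soaked GF/B filters. Ki given as geometric mean of ≥3 separate assays.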
# [3] = target: Sodium-dependent dopamine transporter (Homo sapiens, UniProt Q01959); experiment: Displacement of [125I]RTI-55 from human DAT expressed in HEK-293 cells
# Sequence of Sodium-dependent dopamine transporter (Q01959 whole entry): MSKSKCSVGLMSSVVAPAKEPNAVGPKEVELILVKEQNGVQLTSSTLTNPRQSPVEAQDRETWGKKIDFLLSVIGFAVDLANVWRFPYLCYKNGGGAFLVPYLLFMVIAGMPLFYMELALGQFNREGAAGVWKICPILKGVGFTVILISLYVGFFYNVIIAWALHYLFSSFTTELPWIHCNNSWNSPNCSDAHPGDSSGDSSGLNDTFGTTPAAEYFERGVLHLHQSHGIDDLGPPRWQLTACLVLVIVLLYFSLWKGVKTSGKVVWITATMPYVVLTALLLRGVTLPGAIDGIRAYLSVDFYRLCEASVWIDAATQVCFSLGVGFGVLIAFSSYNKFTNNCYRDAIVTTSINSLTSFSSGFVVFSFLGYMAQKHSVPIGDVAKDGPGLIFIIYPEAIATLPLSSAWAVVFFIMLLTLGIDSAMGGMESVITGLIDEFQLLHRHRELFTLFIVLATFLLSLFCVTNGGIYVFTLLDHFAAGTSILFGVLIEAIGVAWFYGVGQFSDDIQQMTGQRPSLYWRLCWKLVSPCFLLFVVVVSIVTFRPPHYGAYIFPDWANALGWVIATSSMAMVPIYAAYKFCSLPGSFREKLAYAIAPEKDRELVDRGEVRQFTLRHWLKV
# [4] = species: Homo sapiens; experiment: Selectivity ratio of Ki for human SERT to Ki for human NET
# [5] = target: Sodium-dependent noradrenaline transporter (Homo sapiens, UniProt P23975); experiment: Displacement of [3H]nisoxetine from human NET expressed in HEK293 cells; type: cell-based
# Sequence of Sodium-dependent noradrenaline transporter (P23975 whole entry): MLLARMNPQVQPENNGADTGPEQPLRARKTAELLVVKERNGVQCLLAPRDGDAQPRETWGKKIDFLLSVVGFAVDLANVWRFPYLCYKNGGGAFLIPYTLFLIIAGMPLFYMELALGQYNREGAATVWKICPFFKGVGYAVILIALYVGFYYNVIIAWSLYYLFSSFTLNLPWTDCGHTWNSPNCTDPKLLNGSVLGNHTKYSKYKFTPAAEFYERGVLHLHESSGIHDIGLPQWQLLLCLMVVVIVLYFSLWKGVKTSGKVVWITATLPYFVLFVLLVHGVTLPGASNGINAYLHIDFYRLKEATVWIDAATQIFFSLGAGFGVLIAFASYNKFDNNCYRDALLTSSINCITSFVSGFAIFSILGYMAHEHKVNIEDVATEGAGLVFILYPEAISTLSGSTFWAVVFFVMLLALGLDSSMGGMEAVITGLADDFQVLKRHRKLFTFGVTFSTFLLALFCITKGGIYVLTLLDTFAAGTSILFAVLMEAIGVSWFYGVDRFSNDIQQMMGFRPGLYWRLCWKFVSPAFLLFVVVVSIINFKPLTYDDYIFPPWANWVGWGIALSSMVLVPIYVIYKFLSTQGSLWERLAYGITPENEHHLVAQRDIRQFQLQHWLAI
# In short: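 Membranes from HEK-293 cells stably expressing hNET (grown in DMEM, 10% FBS, Geneticin), 30–70 µg protein per tube, with [3H]nisoxetine. Buffer: 53 mM Tris, 320 mM NaCl, 5.3 mM KCl, pH 7.4 at 4 °C. Incubated 4 h at 4 °C. Competitor tested at 12 concentrations, 10^-13 to 10^-5 M, in triplicate. Filtered on PEI-soaked GF/B filters. Ki given as geometric mean of ≥3 assays.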
SMILES,Ratio Ki [1],Ki [2] [nM],Ki [3] [nM],Ratio Ki [4],Ki [5] [nM]
COC(=O)c1ccccc1O[C@@H](c1ccccc1)[C@@H]1CNCCO1,> 2000,614,> 3000,465,1.32
COc1ccccc1O[C@@H](c1ccccc1)[C@@H]1CNCCO1,> 10000,185,> 10000,195,0.95
CSc1ccccc1O[C@@H](c1ccccc1)[C@@H]1CNCCO1,> 3000,90.9,> 6000,44,2.06

# More lines, now with the values ahead:
Ratio Ki [1],Ki [2] [nM],Ki [3] [nM],Ratio Ki [4],Ki [5] [nM],SMILES
> 4000,9.69,> 4000,13,0.76,COc1ccccc1S[C@@H](c1ccccc1)[C@@H]1CNCCO1
> 20000,498,> 30000,369,1.35,COC(=O)c1ccccc1S[C@@H](c1ccccc1)[C@@H]1CNCCO1
> 10000,733,> 10000,733,1,FCCOc1ccccc1S[C@@H](c1ccccc1)[C@@H]1CNCCO1
> 7000,121,> 9000,100,1.21,FCCCOc1ccccc1S[C@@H](c1ccccc1)[C@@H]1CNCCO1
